The term IC50 denotes the concentration needed to halve the response being measured. The term inhibition denotes the relative decrease from the control value, in per cent.

Assay [1] concerns ERK1/2. The experiment in a line: Z'-LYTE Kinase Assay, Ser/Thr 3 peptide. It counts as biochemical, human. The settings on record: 1.25, 2.5, 5, and 10 µM. Summed up: (§1)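 Coupled-enzyme, antibody-free fluorescence kinase assay on HeLa cell lysates (10–100 µg per well). Substrates: Ser/Thr 4 peptide for ERK5, Ser/Thr 3 peptide for ERK1/2. Test compound at 1.25, 2.5, 5 and 10 µM. Coumarin (Ex 400/Em 445 nm) and fluorescein (Ex 400/Em 520 nm) emissions read on a plate reader.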

The test system of assay [2] is Hela cells. The experiment in a line: Annexin V/Propidium iodide flow cytometry. It counts as cell-based, human. The following applies: 5 µM, 24 h. An outline of the steps:
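Apoptosis assay: HeLa cells (5 × 10^5) seeded in 6-well plates for 24 h, serum-starved 20 h, then exposed to test compound for 24 h (1, 2.5 or 5 µM in methods). Annexin V-FITC/PI kit staining, flow cytometry. Quadrants: lower right early apoptotic, upper right late apoptotic, upper left necrotic. Mean ± SD of three independent experiments.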
A general note: In flow cytometry, cells or beads pass a laser one at a time.

In assay [3] the target is ERK5 (Homo sapiens, UniProt Q13164). Briefly: Z'-LYTE Kinase Assay, Ser/Thr 4 peptide. It counts as biochemical. The settings on record: read-out: IC50 against ERK5 (Z'-LYTE kinase assay). An outline of the steps:
as §1

Assay [4] concerns AP-1 reporter in HeLa cells. Briefly: ERK5-driven AP-1 reporter assay. It counts as cell-based, human. The following applies: 5 µM. An outline of the steps: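 HeLa cells (2 × 10^5 per well, 6-well) transiently lipofected with an AP-1-luc reporter vector carrying six AP-1 response elements. After transfection, cells received 5 µM test compound. AP-1 mRNA measured by RT-PCR (TRIzol RNA, reverse transcription, duplicate real-time reactions), with GAPDH as normaliser and the 2−∆∆Cq method.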

The test system of assay [5] is Hela cells. The experiment in a line: DAPI staining assay. Type of assay: cell-based, human. The following applies: 5 µM, 24 h, compared to DMSO. Summed up: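 HeLa cells (5 × 10^3) seeded in 24-well plates for 24 h, treated 24 h with test compound (1, 2.5 or 5 µM in methods). Fixed in 4% paraformaldehyde 10 min, washed, stained with 300 nM DAPI 15 min in the dark. Nuclear morphology of apoptotic cells examined by fluorescence microscopy.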

In assay [6] the test system is PCNA expression in Hela cells. Briefly: PCNA mRNA expression by quantitative RT-PCR. Type of assay: cell-based, human. The settings on record: for inhibition rate of the expression of PCNA: Hela cells, qRT-PCR, 5 μM as printed in abstract; for inhibition at 10 µM: Homo sapiens, HeLa, read-out: Inhibition of PCNA expression. A general note: Quantitative PCR measures a nucleic acid by following its amplification.

Chain of ERK5 (Q13164 2-816): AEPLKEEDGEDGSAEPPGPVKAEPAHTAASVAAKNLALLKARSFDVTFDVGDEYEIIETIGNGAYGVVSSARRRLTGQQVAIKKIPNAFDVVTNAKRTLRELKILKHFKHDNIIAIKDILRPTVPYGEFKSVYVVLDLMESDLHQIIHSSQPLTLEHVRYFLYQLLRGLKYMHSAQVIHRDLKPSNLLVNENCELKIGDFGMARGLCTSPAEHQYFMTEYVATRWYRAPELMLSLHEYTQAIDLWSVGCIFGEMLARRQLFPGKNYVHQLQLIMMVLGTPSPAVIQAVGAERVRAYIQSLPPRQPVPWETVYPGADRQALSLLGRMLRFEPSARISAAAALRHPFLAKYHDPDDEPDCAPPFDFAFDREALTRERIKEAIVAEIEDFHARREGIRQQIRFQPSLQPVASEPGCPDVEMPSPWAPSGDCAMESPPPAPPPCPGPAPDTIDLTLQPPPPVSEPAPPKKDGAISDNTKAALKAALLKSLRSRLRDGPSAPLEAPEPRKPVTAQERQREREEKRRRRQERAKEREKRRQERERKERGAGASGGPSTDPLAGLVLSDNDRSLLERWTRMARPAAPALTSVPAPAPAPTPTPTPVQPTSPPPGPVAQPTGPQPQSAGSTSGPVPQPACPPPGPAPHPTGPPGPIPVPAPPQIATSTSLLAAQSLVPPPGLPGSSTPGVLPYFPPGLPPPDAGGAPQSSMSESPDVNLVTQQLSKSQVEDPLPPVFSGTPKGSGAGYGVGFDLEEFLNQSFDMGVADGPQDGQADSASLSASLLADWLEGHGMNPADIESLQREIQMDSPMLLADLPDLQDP

Consider `Cc1cc2c(cc1C)[n+](Cc1cc(OCCC(C)C)c3ccccc3c1OCCC(C)C)cn2CCC(C)C.[Br-]` [4k, 3-((1,4-Bis(isoamyloxy)naphthalen-2-yl)methyl)−1-isoamyl-5,6-dimethyl-1H-benzo[d]imidazol-3-ium bromide], for which the “effect on ERK1/2 kinase activity” value in assay [1] is given as “did not inhibit ERK1/2 kinase activity”. Besides, the “increase of late apoptotic events compared with DMSO” value in assay [2] worked out at 14%. Further, the half-maximal inhibitory concentration (IC50) in assay [3] is 9 µM. Further, the “expression of AP-1” value in assay [4] was “significantly decreased”. The “apoptosis by DAPI staining” value in assay [5] is “triggered apoptosis”. For the same compound, in assay [6], the “inhibition rate of the expression of PCNA” value was found to be 70.2% and the inhibition at 10 µM was 70.2%.
`CC(C)CCOc1cc(C[n+]2c(C(C)C)n(CCC(C)C)c3ccccc32)c(OCCC(C)C)c2ccccc12.[Br-]` [4e, 3-((1,4-bis(isopentyloxy)naphthalen-2-yl)methyl)−1-isoamyl-2-isopropyl-1H-benzo[d]imidazol-3-ium bromide]: in assay [1], the “effect on ERK1/2 kinase activity” value is “did not inhibit ERK1/2 kinase activity”. The “increase of late apoptotic events compared with DMSO” value in assay [2] turned out to be 10.8%. Moreover, in assay [3], the half-inhibitory concentration (IC50) is 5.1 µM. Also, the “expression of AP-1” value in assay [4] is listed as “significantly decreased”. The “apoptosis by DAPI staining” value in assay [5] is “triggered apoptosis”. Also, the “inhibition rate of the expression of PCNA” value in assay [6] is 61.1%.
On to `CC(C)CCOc1cc(C[n+]2cn(CCC(C)C)c3cc(Br)c(Br)cc32)c(OCCC(C)C)c2ccccc12` [4m, 3-((1,4-Bis(isoamyloxy)naphthalen-2-yl)methyl)−5,6-dibromo-1-isoamyl-1H-benzo[d]imidazol-3-ium bromide], for which the inhibition at 10 µM in assay [6] came out at 57%.
For the compound `COC(C)c1n(CCC(C)C)c2ccccc2[n+]1Cc1cc(OCCC(C)C)c2ccccc2c1OCCC(C)C` (stereo not drawn) [4j, 3-((1,4-Bis(isoamyloxy)naphthalen-2-yl)methyl)−1-isoamyl-2-(1-methoxyethyl)−1H-benzo[d]imidazol-3-ium bromide], the inhibition at 10 µM in assay [6] was 57.4%.

Values taken from article PMC12009964 (Scientific Reports, 2025).
